{"source": "paper PMC3038628", "about": "(Journal of molecular biology, 2010)", "molecules": {"B1": {"name": "F165D: α-TTP mutant, Phe165 to Asp (helix A8) (protein, UniProt P49638 1-278, looked up, variant F165D)", "Alpha-tocopherol transfer …": "MAEARSQPSAGPQLNALPDHSPLLQPGLAALRRRAREAGVPLAPLPLTDSFLLRFLRARDFDLDLAWRLLKNYYKWRAECPEISADLHPRSIIGLLKAGYHGVLRSRDPTGSKVLIYRIAHWDPKVFTAYDVFRVSLITSELIVQEVETQRNGIKAIFDLEGWQDSHAFQITPSVAKKIAAVLTDSFPLKVRGIHLINEPVIFHAVFSMIKPFLTEKIKERIHMHGNNYKQSLLQHFPDILPLEYGGEEFSMEDICQEWTNFIMKSEDYLSSISESIQ"}, "B2": {"name": "F169D: α-TTP mutant, Phe169 to Asp (helix A8) (protein, UniProt P49638 1-278, looked up, variant F169D)", "Alpha-tocopherol transfer …": "B1 Alpha-tocopherol transfer … with D165F, F169D"}, "B3": {"name": "K217A: α-TTP mutant, surface Lys217 (helix A11) to Ala (protein, UniProt P49638 1-278, looked up, variant K217A)", "Alpha-tocopherol transfer …": "B1 Alpha-tocopherol transfer … with D165F, K217A"}, "B4": {"name": "V206A: α-TTP mutant, Val206 to Ala (protein, UniProt P49638 1-278, looked up, variant V206A)", "Alpha-tocopherol transfer …": "B1 Alpha-tocopherol transfer … with D165F, V206A"}, "B5": {"name": "F165A: α-TTP mutant, Phe165 to Ala (protein, UniProt P49638 1-278, looked up, variant F165A)", "Alpha-tocopherol transfer …": "B1 Alpha-tocopherol transfer … with D165A"}, "B6": {"name": "F169A: α-TTP mutant, Phe169 to Ala (protein, UniProt P49638 1-278, looked up, variant F169A)", "Alpha-tocopherol transfer …": "B1 Alpha-tocopherol transfer … with D165F, F169A"}}, "key": {"[1]": {"molecular_target": "α-tocopherol transfer protein (α-TTP)", "details": "cited from earlier work"}, "Filtration": {"test": "Filtration", "assay_type": "binding", "details": "compared with wild type", "in_short": "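Recombinant α-TTP (31.5 μg) was incubated with increasing concentrations of sonicated SUVs or extruded 150 nm LUVs in SET buffer for 30 min at room temperature. Mixtures were spun through 100 kDa-cutoff filters at 10,000g for 20 min to separate vesicle-bound from free protein. Protein was resolved on gels, stained with colloidal Coomassie and quantified by band densitometry.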"}, "[2]": {"test": "FRET assay of NBD-Toc transfer from α-TTP variants to LUVs", "assay_type": "biochemical", "details": "for Rate of NBD-Toc transfer to LUV, Rate: PC vesicles, 0.225 μM NBD-Toc, 2 μM α-TTP, 100 μM vesicles, room temperature; for Rate of NBD-Toc transfer to LUV, Rate^mut/Rate^wt: relative to wild type", "in_short": "(§1)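 Each protein (4 μM) was preloaded with 0.45 μM NBD-Toc for 15 min in SET buffer (pH 7.4). It was then stopped-flow mixed at room temperature with 200 μM acceptor vesicles of 97% liver PC and 3% TRITC-PE (finals 0.225 μM, 2 μM, 100 μM). Vesicles were sonicated SUVs (~60 nm) or extruded LUVs (150 nm). NBD quench was normalised to initial fluorescence and fitted single-exponentially.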"}, "[3]": {"test": "Dual polarization interferometry of protein adsorption to immobilized bilayer", "assay_type": "binding", "details": "for Ads^mut/Ads^wt (0.50 μM injection): 0.50 μM protein injection; for Ads^mut/Ads^wt (1.0 μM injection): 1.0 μM protein injection; for Adsorption/binding to immobilized bilayers by DPI, % of wild type: injection concentration not stated; for Fold change in affinity: relative to wild type", "in_short": "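Recombinant α-TTP (E. coli BL21(DE3), glutathione affinity, thrombin-cleaved) was dialysed 1 h at 4 °C into pH 7.4 phosphate/137 mM NaCl buffer. It was injected at 25 μl/min for 8 min over a 90:10 DOPC:DOPS bilayer on a silicon oxynitride chip at 20 °C. Adsorbed mass was measured at 0.5 and 1.0 μM in quadruplicate, two channels each. Kd came from fitting Bmax against concentration.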"}, "[4]": {"test": "FRET assay of NBD-Toc transfer from α-TTP variants to SUVs", "assay_type": "biochemical", "details": "for Rate of NBD-Toc transfer to SUV, Rate: PC vesicles, 0.225 μM NBD-Toc, 2 μM α-TTP, 100 μM vesicles, room temperature; for Reduction of rate of transfer to SUVs: reduction relative to wild type; for Rate of NBD-Toc transfer to SUV, Rate^mut/Rate^wt: relative to wild type", "in_short": "as §1"}, "HepG2 cells": {"test_system": "HepG2 cells", "test": "α-TTP-induced secretion of NBD-tocopherol from cultured hepatocytes", "assay_type": "cell-based, Human", "details": "transiently transfected HepG2; NBD-Toc fluorescence", "in_short": "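HepG2/C3A cells on collagen-coated coverslips (DMEM, 10% FBS) were transiently transfected with α-TTP variants in pcDNA3.1, with mock controls. At 30 h they received 5 μM lipoprotein-complexed NBD-tocopherol for 16–18 h at 37 °C, then 4 h in normal medium for secretion. Cells were fixed, permeabilised and DAPI-stained. NBD fluorescence was imaged at 40× over >14 fields per slide, normalised to cell number; expression was checked by Western blot.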"}}, "note": "Numbering of substitutions follows the chain as printed. Names and notes keep the numbering of the source.", "data": [{"molecule": "Cc1c(C)c2c(c(C)c1O)CC[C@@](C)(CCC[C@H](C)CCC[C@H](C)CCCC(C)C)O2", "note": "[α-tocopherol]", "values": [{"measurement": "Kd", "setting": "[1]", "result": "~25", "unit": "nM"}]}, {"molecule": "B1", "values": [{"measurement": "Vesicle binding to SUVs (in words)", "setting": "Filtration", "result": "diminished vesicle binding"}, {"measurement": "Rate of NBD-Toc transfer to LUV, Rate", "setting": "[2]", "result": "0.009 ± 0.005", "unit": "s⁻¹"}, {"measurement": "Rate of NBD-Toc transfer to LUV, Rate^mut/Rate^wt", "setting": "[2]", "result": 56, "unit": "%"}, {"measurement": "Ads^mut/Ads^wt (0.50 μM injection)", "setting": "[3]", "result": 0.11}, {"measurement": "Ads^mut/Ads^wt (1.0 μM injection)", "setting": "[3]", "result": 0.19}, {"measurement": "Adsorption/binding to immobilized bilayers by DPI, % of wild type", "setting": "[3]", "result": 11, "unit": "%"}, {"measurement": "Fold change in affinity", "setting": "[3]", "result": 12.2}, {"measurement": "Rate of NBD-Toc transfer to SUV, Rate", "setting": "[4]", "result": "0.013 ± 0.001", "unit": "s⁻¹"}, {"measurement": "Reduction of rate of transfer to SUVs", "setting": "[4]", "result": 90, "unit": "%"}, {"measurement": "Rate of NBD-Toc transfer to SUV, Rate^mut/Rate^wt", "setting": "[4]", "result": 10, "unit": "%"}]}, {"molecule": "B2", "values": [{"measurement": "Rate of NBD-Toc transfer to LUV, Rate^mut/Rate^wt", "setting": "[2]", "result": 0, "unit": "%"}, {"measurement": "Inhibition of tocopherol secretion as compared to the wild-type TTP", "setting": "HepG2 cells", "result": 5, "unit": "fold"}, {"measurement": "Ads^mut/Ads^wt (0.50 μM injection)", "setting": "[3]", "result": 0.18}, {"measurement": "Ads^mut/Ads^wt (1.0 μM injection)", "setting": "[3]", "result": 0.23}, {"measurement": "Fold change in affinity", "setting": "[3]", "result": 14.3}, {"measurement": "Rate of NBD-Toc transfer to SUV, Rate", "setting": "[4]", "result": "0.015 ± 0.002", "unit": "s⁻¹"}, {"measurement": "Reduction of rate of transfer to SUVs", "setting": "[4]", "result": 88, "unit": "%"}, {"measurement": "Rate of NBD-Toc transfer to SUV, Rate^mut/Rate^wt", "setting": "[4]", "result": 12, "unit": "%"}]}, {"molecule": "B3", "values": [{"measurement": "Vesicle binding to SUVs (in words)", "setting": "Filtration", "result": "essentially indistinguishable"}, {"measurement": "Rate of NBD-Toc transfer to LUV, Rate", "setting": "[2]", "result": "0.010 ± 0.004", "unit": "s⁻¹"}, {"measurement": "Rate of NBD-Toc transfer to LUV, Rate^mut/Rate^wt", "setting": "[2]", "result": 62, "unit": "%"}, {"measurement": "Ads^mut/Ads^wt (0.50 μM injection)", "setting": "[3]", "result": 1.71}, {"measurement": "Ads^mut/Ads^wt (1.0 μM injection)", "setting": "[3]", "result": 1.80}, {"measurement": "Adsorption/binding to immobilized bilayers by DPI, % of wild type", "setting": "[3]", "result": 171, "unit": "%"}, {"measurement": "Binding to immobilized bilayers, % of WT", "setting": "[3]; printed \"for LUVs\"", "result": 180, "unit": "%"}, {"measurement": "Binding to immobilized bilayers, % of WT", "setting": "[3]; printed \"for SUVs\"", "result": 171, "unit": "%"}, {"measurement": "Rate of NBD-Toc transfer to SUV, Rate", "setting": "[4]", "result": "0.130 ± 0.011", "unit": "s⁻¹"}, {"measurement": "Rate of NBD-Toc transfer to SUV, Rate^mut/Rate^wt", "setting": "[4]", "result": 102, "unit": "%"}]}, {"molecule": "B4", "values": [{"measurement": "Rate of NBD-Toc transfer to LUV, Rate", "setting": "[2]", "result": "0.016 ± 0.002", "unit": "s⁻¹"}, {"measurement": "Rate of NBD-Toc transfer to LUV, Rate^mut/Rate^wt", "setting": "[2]", "result": 100, "unit": "%"}, {"measurement": "Ads^mut/Ads^wt (0.50 μM injection)", "setting": "[3]", "result": 0.93}, {"measurement": "Ads^mut/Ads^wt (1.0 μM injection)", "setting": "[3]", "result": 1.14}, {"measurement": "Rate of NBD-Toc transfer to SUV, Rate", "setting": "[4]", "result": "0.154 ± 0.012", "unit": "s⁻¹"}, {"measurement": "Rate of NBD-Toc transfer to SUV, Rate^mut/Rate^wt", "setting": "[4]", "result": 121, "unit": "%"}]}, {"molecule": "B5", "values": [{"measurement": "Vesicle binding to SUVs (in words)", "setting": "Filtration", "result": "diminished vesicle binding"}, {"measurement": "Rate of NBD-Toc transfer to LUV, Rate", "setting": "[2]", "result": "0.005 ± 0.002", "unit": "s⁻¹"}, {"measurement": "Rate of NBD-Toc transfer to LUV, Rate^mut/Rate^wt", "setting": "[2]", "result": 34, "unit": "%"}, {"measurement": "Ads^mut/Ads^wt (0.50 μM injection)", "setting": "[3]", "result": 0.37}, {"measurement": "Ads^mut/Ads^wt (1.0 μM injection)", "setting": "[3]", "result": 0.45}, {"measurement": "Fold change in affinity", "setting": "[3]", "result": 5.1}, {"measurement": "Rate of NBD-Toc transfer to SUV, Rate", "setting": "[4]", "result": "0.037 ± 0.002", "unit": "s⁻¹"}, {"measurement": "Reduction of rate of transfer to SUVs", "setting": "[4]", "result": 71, "unit": "%"}, {"measurement": "Rate of NBD-Toc transfer to SUV, Rate^mut/Rate^wt", "setting": "[4]", "result": 29, "unit": "%"}]}, {"molecule": "B6", "values": [{"measurement": "Vesicle binding to SUVs (in words)", "setting": "Filtration", "result": "diminished vesicle binding"}, {"measurement": "Rate of NBD-Toc transfer to LUV, Rate", "setting": "[2]", "result": "0.008 ± 0.002", "unit": "s⁻¹"}, {"measurement": "Rate of NBD-Toc transfer to LUV, Rate^mut/Rate^wt", "setting": "[2]", "result": 48, "unit": "%"}, {"measurement": "Inhibition of tocopherol secretion as compared to the wild-type TTP", "setting": "HepG2 cells", "result": 2, "unit": "fold"}, {"measurement": "Ads^mut/Ads^wt (0.50 μM injection)", "setting": "[3]", "result": 0.33}, {"measurement": "Ads^mut/Ads^wt (1.0 μM injection)", "setting": "[3]", "result": 0.51}, {"measurement": "Rate of NBD-Toc transfer to SUV, Rate", "setting": "[4]", "result": "0.067 ± 0.006", "unit": "s⁻¹"}, {"measurement": "Reduction of rate of transfer to SUVs", "setting": "[4]", "result": 47, "unit": "%"}, {"measurement": "Rate of NBD-Toc transfer to SUV, Rate^mut/Rate^wt", "setting": "[4]", "result": 53, "unit": "%"}]}]}
